Reference: ChEMBL document CHEMBL4732224, “Structure activity refinement of phenylsulfonyl piperazines as antimalarials that block erythrocytic invasion” (Eur J Med Chem, 2021)

How the values were obtained:
Plasmodium falciparum [1] = assay: Antimalarial activity against Plasmodium falciparum 3D7 incubated for 72 hrs by LDH assay; format: functional, organism-based; details: 3D7, 72 h
Summary of the method: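 Asexual blood-stage P. falciparum 3D7 parasites were cultured with compound for 72 h, and viability was read by lactate dehydrogenase (LDH) activity.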

HepG2 = assay: Cytotoxicity against human HePG2 cells assessed as growth inhibition after 48 hrs by Cell Titer-Glo assay; format: cell-based; details: HepG2, 48 h
Plasmodium falciparum [2] = assay: Antimalarial activity against Plasmodium falciparum NF54 early stage (1 to 3) expressing Pfs16-LUC-GFP assessed as growth inhibition by high content imaging assay; format: functional, organism-based
Plasmodium falciparum [3] = assay: Antimalarial activity against Plasmodium falciparum NF54 late stage ([…]) expressing Pfs16-LUC-GFP assessed as growth inhibition by high content imaging assay; format: functional, organism-based

CC(C(=O)N1CCCC1)N1CCN(S(=O)(=O)c2ccc(OC(F)(F)F)cc2)CC1 (configuration not stated)
EC50 (Plasmodium falciparum [1]): > 10 µM

CC(C)c1ccc(S(=O)(=O)N2CCN(C(C)C(=O)N3CCCC3)CC2)cc1 (configuration not stated)
EC50 (Plasmodium falciparum [1]): > 10 µM | EC50 (HepG2): > 40 µM

C[C@H]1[C@H](OC(=O)CCC(=O)O)O[C@@H]2O[C@@]3(C)CC[C@H]4[C@H](C)CC[C@@H]1[C@@]24OO3 [ARTESUNATE]
EC50 (Plasmodium falciparum [1]): 8 µM | EC50 (Plasmodium falciparum [2]): 0.002 µM | EC50 (Plasmodium falciparum [3]): 0.024 µM

CC(C)(C)c1ccc(S(=O)(=O)N2CCN(C(C)(C)C(=O)N3CCCC3)CC2)cc1
EC50 (Plasmodium falciparum [1]): 7.5 µM | EC50 (HepG2): > 40 µM

CC1CCN(C(=O)C(C)N2CCN(S(=O)(=O)c3ccc(C(C)(C)C)cc3)CC2)CC1 (configuration not stated)
EC50 (Plasmodium falciparum [1]): 1.3 µM | EC50 (HepG2): > 40 µM

CC(C(=O)N1CCc2ncccc2C1)N1CCN(S(=O)(=O)c2ccc(C(C)(C)C)cc2)CC1 (configuration not stated)
EC50 (Plasmodium falciparum [1]): 2.6 µM | EC50 (HepG2): > 40 µM

CC(C)C(C(=O)N1CCCC1)N1CCN(S(=O)(=O)c2ccc(C(C)(C)C)cc2)CC1 (configuration not stated)
EC50 (Plasmodium falciparum [1]): > 10 µM

CC(C(=O)N1CCOCC1)N1CCN(S(=O)(=O)c2ccc(C(C)(C)C)cc2)CC1 (configuration not stated)
EC50 (Plasmodium falciparum [1]): 4.4 µM | EC50 (HepG2): > 40 µM

CC(C(=O)N1CCC2(CC1)CC2)N1CCN(S(=O)(=O)c2ccc(C(C)(C)C)cc2)CC1 (configuration not stated)
EC50 (Plasmodium falciparum [1]): 0.3 µM | EC50 (HepG2): > 40 µM

CC(C(=O)N1CCCC1)N1C[C@@H]2C[C@H]1CN2S(=O)(=O)c1ccc(C(C)(C)C)cc1 (mixture of isomers)
EC50 (Plasmodium falciparum [1]): > 10 µM | EC50 (HepG2): > 40 µM

CC(C)(C)c1ccc(S(=O)(=O)N2CCN(CC(=O)N3CCCC3)CC2)cc1
EC50 (Plasmodium falciparum [1]): > 10 µM

CN(C(=O)N1CCCC1)C1CCN(S(=O)(=O)c2ccc(C(C)(C)C)cc2)CC1
EC50 (Plasmodium falciparum [1]): > 10 µM

CC(C(=O)N1CCc2ccccc2C12CCCC2)N1CCN(S(=O)(=O)c2ccc(C(C)(C)C)cc2)CC1 (configuration not stated)
EC50 (Plasmodium falciparum [1]): 0.81 µM | EC50 (HepG2): > 40 µM

CC(C(=O)N1CCCC1)N1CCN(S(=O)(=O)c2ccccc2)CC1 (configuration not stated)
EC50 (Plasmodium falciparum [1]): > 10 µM

CC(C(=O)N(C)c1ccccc1)N1CCN(S(=O)(=O)c2ccc(C(C)(C)C)cc2)CC1 (configuration not stated)
EC50 (Plasmodium falciparum [1]): > 10 µM

CC(C(=O)N1CCc2ccccc2C12CCCCC2)N1CCN(S(=O)(=O)c2ccc(C(C)(C)C)cc2)CC1 (configuration not stated)
EC50 (Plasmodium falciparum [1]): 2.9 µM | EC50 (HepG2): > 40 µM

CC(C(=O)N1CCCC1)N1CCN(S(=O)(=O)c2ccc(C(C)(C)C)cc2)[C@H](C)C1 (some centres not stated)
EC50 (Plasmodium falciparum [1]): > 10 µM

CC(C(=O)N1CCc2cccnc2C1)N1CCN(S(=O)(=O)c2ccc(C(C)(C)C)cc2)CC1 (configuration not stated)
EC50 (Plasmodium falciparum [1]): 1.9 µM | EC50 (HepG2): > 40 µM

CC(=O)c1ccc(S(=O)(=O)N2CCN(C(C)C(=O)N3CCCC3)CC2)cc1 (configuration not stated)
EC50 (Plasmodium falciparum [1]): > 10 µM

CCCC(C(=O)N1CCCC1)N1CCN(S(=O)(=O)c2ccc(C(C)(C)C)cc2)CC1 (configuration not stated)
EC50 (Plasmodium falciparum [1]): > 10 µM

CC(C(=O)N1CCCC1)N1CCN(S(=O)(=O)c2ccc(Br)cc2)CC1 (configuration not stated)
EC50 (Plasmodium falciparum [1]): > 10 µM

CC(C(=O)N1Cc2ccccc2C1)N1CCN(S(=O)(=O)c2ccc(C(C)(C)C)cc2)CC1 (configuration not stated)
EC50 (Plasmodium falciparum [1]): 1 µM | EC50 (HepG2): > 40 µM

CC(C(=O)N(C)Cc1ccccc1)N1CCN(S(=O)(=O)c2ccc(C(C)(C)C)cc2)CC1 (configuration not stated)
EC50 (Plasmodium falciparum [1]): 1.2 µM | EC50 (HepG2): > 40 µM

CC(C(=O)N1CCCC1)N1CCCN(S(=O)(=O)c2ccc(C(C)(C)C)cc2)CC1 (configuration not stated)
EC50 (Plasmodium falciparum [1]): 6.3 µM | EC50 (HepG2): > 40 µM

CC(C(=O)N(C)CCc1ccccc1)N1CCN(S(=O)(=O)c2ccc(C(C)(C)C)cc2)CC1 (configuration not stated)
EC50 (Plasmodium falciparum [1]): 2.1 µM | EC50 (HepG2): 17 µM

CC(C(=O)N1CCCC1)N1CCN(S(=O)(=O)c2cccc(C(C)(C)C)c2)CC1 (configuration not stated)
EC50 (Plasmodium falciparum [1]): 8.4 µM | EC50 (HepG2): > 40 µM

CC(C)(C)c1ccc(S(=O)(=O)N2CCN(C(C(=O)N3CCCC3)c3ccccc3)CC2)cc1 (configuration not stated)
EC50 (Plasmodium falciparum [1]): 5.1 µM | EC50 (HepG2): > 40 µM

CC(C(=O)N1CCC(C)(C)CC1)N1CCN(S(=O)(=O)c2ccc(C(C)(C)C)cc2)CC1 (configuration not stated)
EC50 (Plasmodium falciparum [1]): 4.3 µM | EC50 (HepG2): > 40 µM

CC(C(=O)N1CCCC1)N1CCN(S(=O)(=O)c2ccc(C3CCCC3)cc2)CC1 (configuration not stated)
EC50 (Plasmodium falciparum [1]): > 10 µM

CC(C(=O)N1CCCC1)N1CC2(C1)CN(S(=O)(=O)c1ccc(C(C)(C)C)cc1)C2 (configuration not stated)
EC50 (Plasmodium falciparum [1]): > 10 µM

CC(C(=O)N1CC2CC2C1)N1CCN(S(=O)(=O)c2ccc(C(C)(C)C)cc2)CC1 (configuration not stated)
EC50 (Plasmodium falciparum [1]): 0.33 µM | EC50 (HepG2): > 40 µM

CC(C(=O)N1CCc2ccccc2C1)N1CCN(S(=O)(=O)c2ccc(C(C)(C)C)cc2)CC1 (configuration not stated)
EC50 (Plasmodium falciparum [1]): 0.99 µM | EC50 (HepG2): 29 µM

CC(C(=O)N1CCCCCC1)N1CCN(S(=O)(=O)c2ccc(C(C)(C)C)cc2)CC1 (configuration not stated)
EC50 (Plasmodium falciparum [1]): 0.65 µM | EC50 (HepG2): > 40 µM

CCC(C(=O)N1CCCC1)N1CCN(S(=O)(=O)c2ccc(C(C)(C)C)cc2)CC1 (configuration not stated)
EC50 (Plasmodium falciparum [1]): 1.9 µM | EC50 (HepG2): > 40 µM
